Article PMC7857643 (ACS chemical biology, 2016)
Positions count from the first letter of the chain named. Values joined by “and” are separate entries in the source; they are usually repeats but may differ in a detail not shown here. Identical values can stand only once.

Key:
[1] = system: zebrafish TDP2 (zTDP2); assay: Recombinant TDP2 assay, zebrafish TDP2; type: biochemical, D. rerio; conditions: full-length zebrafish TDP2
[2] = biological target: T1, human cellular TDP2 in HT29 whole cell extracts (Homo sapiens, UniProt O95551); assay: TDP2 assay with whole cell extracts from HT29 cells; type: biochemical; conditions: Supporting Information Figure 1
T1 sequence (O95551 1-362): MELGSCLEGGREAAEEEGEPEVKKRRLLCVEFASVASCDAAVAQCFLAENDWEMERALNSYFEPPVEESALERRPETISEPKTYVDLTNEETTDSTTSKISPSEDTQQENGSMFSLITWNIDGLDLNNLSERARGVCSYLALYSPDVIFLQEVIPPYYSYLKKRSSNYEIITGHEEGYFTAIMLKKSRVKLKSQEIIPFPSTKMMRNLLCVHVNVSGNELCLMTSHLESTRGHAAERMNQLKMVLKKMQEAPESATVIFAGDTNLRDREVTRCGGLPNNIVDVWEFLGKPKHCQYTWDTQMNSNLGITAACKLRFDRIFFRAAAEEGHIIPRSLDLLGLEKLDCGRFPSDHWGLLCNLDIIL
Procedure, shortened: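 1 × 10^7 human cells were lysed 15 min on ice and spun at 12,000g for 10 min; protein was measured and extracts were stored at −80 °C. Extract at 10–20 μg/mL (30–40% cleavage) was incubated with 1 nM 32P-labeled 5′-phosphotyrosyl 18-mer DNA and test compound for 15 min at RT in pH 7.5 Tris/KCl/MgCl2 buffer. Products were run on 16% denaturing PAGE and quantified by densitometry.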

[3] = system: TK6 human lymphoblastoid cells (TK6 WT); assay: Drug combination with etoposide in TK6 cells; type: cell-based; conditions: increasing concentrations of ETP
Procedure, shortened: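 TK6 wild-type lymphoblastoid cells seeded at 10,000 cells/well and exposed continuously to the test compound combined with increasing etoposide concentrations for 72 h, in triplicate. ATPlite luminescence read at 72 h after 5 min incubation. Viability was expressed as a percentage of the ATP level in untreated cells.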

[4] = biological target: T2, mTDP2 WT (Mus musculus, UniProt Q9JJX7); assay: Recombinant TDP2 assay, mouse TDP2 wild type; type: biochemical
T2 sequence (Q9JJX7 1-370): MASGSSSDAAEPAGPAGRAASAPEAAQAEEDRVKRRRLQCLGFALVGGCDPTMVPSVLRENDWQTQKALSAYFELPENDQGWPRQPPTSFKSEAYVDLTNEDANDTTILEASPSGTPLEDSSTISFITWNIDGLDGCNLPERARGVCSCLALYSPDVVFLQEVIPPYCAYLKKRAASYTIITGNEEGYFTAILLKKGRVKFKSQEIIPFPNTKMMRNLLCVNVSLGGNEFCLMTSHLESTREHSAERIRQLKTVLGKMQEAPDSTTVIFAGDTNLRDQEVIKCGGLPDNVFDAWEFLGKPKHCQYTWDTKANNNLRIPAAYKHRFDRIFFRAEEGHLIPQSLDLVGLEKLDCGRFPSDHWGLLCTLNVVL

[5] = biological target: native endogenous avian TDP2 in DT40 whole cell extracts (Gallus gallus, UniProt F1NW29); assay: TDP2 assay with DT40 whole cell extracts; type: biochemical, chicken; conditions: Supporting Information Figure 1
Sequence of native endogenous avian TDP2 in DT40 whole cell extracts (F1NW29 whole entry): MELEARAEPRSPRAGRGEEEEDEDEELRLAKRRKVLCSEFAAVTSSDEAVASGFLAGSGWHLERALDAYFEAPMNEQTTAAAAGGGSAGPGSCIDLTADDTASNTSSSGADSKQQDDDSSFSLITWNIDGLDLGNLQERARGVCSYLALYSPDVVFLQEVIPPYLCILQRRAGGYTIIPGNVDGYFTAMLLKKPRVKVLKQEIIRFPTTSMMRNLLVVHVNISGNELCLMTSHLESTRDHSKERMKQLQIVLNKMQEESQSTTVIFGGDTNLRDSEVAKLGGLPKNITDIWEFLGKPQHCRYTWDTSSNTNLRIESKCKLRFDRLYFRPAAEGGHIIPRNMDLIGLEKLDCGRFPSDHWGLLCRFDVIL

[6] = system: C. elegans TDP2 (cTDP2); assay: Recombinant TDP2 assay, C. elegans TDP2; type: biochemical; conditions: full-length C. elegans TDP2
[7] = system: DU145 prostate cancer cells; assay: Cell viability / drug combination with etoposide in DU145 cells; type: cell-based, human
[8] = biological target: T3, recombinant human TDP2 (Homo sapiens, UniProt O95551); assay: Kinetics experiments; type: biochemical
T3 sequence (O95551 1-362): T1 sequence (O95551 1-362)
Procedure, shortened: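 Recombinant TDP2 at 10 pM was incubated at RT with 5, 10, 20 or 800 nM unlabeled TY19 substrate, spiked with 1 nM 32P-labeled TY19, with 0, 30, 50 or 150 nM test compound. Time-course reactions were resolved on 16% denaturing PAGE. Initial velocities from linear fits went into a Lineweaver–Burk plot.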

[9] = biological target: T4, mTDP2 8M (5M + E242G, S244A, R316G) (Mus musculus, UniProt Q9JJX7, E242G/I281T/K282R/P318T/Q278R/R316G/S244A/Y321C); assay: Recombinant TDP2 assay, mouse TDP2 8M mutant; type: biochemical; conditions: IC50 mTDP2 8M, mouse TDP2 with eight human mutations
T4 sequence (Q9JJX7 1-370 E242G/S244A/Q278R/I281T/K282R/R316G/P318T/Y321C): T2 sequence (Q9JJX7 1-370) with E242G, S244A, Q278R, I281T, K282R, R316G, P318T, Y321C

[10] = system: TK6 TDP2 KO cells; assay: Drug combination with etoposide in TK6 TDP2 KO cells; type: cell-based, human
[11] = system: DT40 TDP2 KO cells; assay: Drug combination with etoposide in DT40 TDP2 KO cells; type: cell-based, chicken
Procedure, shortened: (§1)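 DT40 cells (TDP2-knockout, with or without human TDP2 complementation) seeded at 200 cells/well and exposed continuously to the test compound plus etoposide (or camptothecin) across concentration ranges for 72 h, in triplicate. Viability read at 72 h by ATPlite luminescence after 5 min. Viability was the ATP level of treated cells over untreated cells × 100.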

[12] = system: DT40 hTDP2 cells; assay: Drug combination in TDP2 knockout DT40 cells complemented with human TDP2; type: cell-based, chicken
Procedure, shortened: as §1

[13] = biological target: T5, mTDP2 9M (8M + H323L) (Mus musculus, UniProt Q9JJX7, E242G/H323L/I281T/K282R/P318T/Q278R/R316G/S244A/Y321C); assay: biochemical
T5 sequence (Q9JJX7 1-370 E242G/S244A/Q278R/I281T/K282R/R316G/P318T/Y321C/H323L): T2 sequence (Q9JJX7 1-370) with E242G, S244A, Q278R, I281T, K282R, R316G, P318T, Y321C, H323L

[14] = system: DT40 avian lymphoblastoid cells; assay: Drug combination with etoposide in DT40 cells; type: cell-based, chicken
[15] = biological target: T6, mTDP2 5M (Q278R, I281T, K282R, P318T, Y321C) (Mus musculus, UniProt Q9JJX7, I281T/K282R/P318T/Q278R/Y321C); assay: Recombinant TDP2 assay, mouse TDP2 5M mutant; type: biochemical
T6 sequence (Q9JJX7 1-370 Q278R/I281T/K282R/P318T/Y321C): T2 sequence (Q9JJX7 1-370) with Q278R, I281T, K282R, P318T, Y321C

[16] = biological target: T7, recombinant human TDP2 (REC hTDP2) (Homo sapiens, UniProt O95551); assay: Recombinant TDP2 assay; type: biochemical
T7 sequence (O95551 1-362): T1 sequence (O95551 1-362)

`N#Cc1ccc2cc3c(=O)[nH]c(=O)nc-3n(-c3cccc(-c4nnn[nH]4)c3)c2c1` [Compound 1, 2,4-Dioxo-10-[3-(1H-tetrazol-5-yl)phenyl]pyrimido[4,5-b]-quinoline-8-carbonitrile] was tested, and the “resistance of zTDP2 to the drug” value [1] was “at least 3 orders of magnitude”, the “activity against human cellular TDP2 in HT29 whole cell extracts” value [2] was “confirmed” and the “combination effect with ETP” value [3] was “supra-additive effect”. The IC50 [4] was greater than 111000 nM, the “activity against native endogenous avian TDP2 in DT40 whole cell extracts” value [5] was “active” and the “resistance of cTDP2 to the drug” value [6] was “at least 3 orders of magnitude”. The “synergy with ETP” value [7] was “synergistic effect”, the “combination effect with ETP” value ([7]; 5 μM ETP) was “supra-additive effect” and the “cells killed in combination with ETP” value ([7]; 1 in combination with 1 μM of ETP) was “over 90%”. The cytotoxicity by itself ([7]; up to 50 μM, 72 h) was “not cytotoxic”, the kcat ([8]; 30 nM of 1) was 2.75 s⁻¹ and the kcat ([8]; 50 nM of 1) was 2.71 s⁻¹. The kcat ([8]; 150 nM of 1) was 3.03 s⁻¹, the “mode of inhibition of hTDP2” value ([8]; Lineweaver double-reciprocal plot) was “competitive inhibitor” and the IC50 [9] was 710 nM and 580 nM. For the same compound, the “synergy with ETP” value [10] was “synergy was not observed”, the “synergy with ETP” value [11] was “synergy was greatly reduced” and the synergy with camptothecin ([12]; ETP replaced by camptothecin, Supporting Information Figure 4) was “not observed”. The “synergy with ETP” value ([12]; increasing concentrations of ETP) was “synergistic effect”, the IC50 [13] was 29 ± 10 nM and the “synergy with ETP” value [14] was “showed synergy”. The IC50 [15] was 1200 ± 100 nM.
For `N#Cc1ccc2cc3c(=O)[nH]c(=O)nc-3n(-c3ccccc3)c2c1` [Compound 3, 2,4-Dioxo-10-phenyl-pyrimido[4,5-b]quinoline-8-carbonitrile], the “synergy with ETP” value [7] was “synergistic effect”.
`O=c1nc2n(-c3ccc(O)cc3)c3cc(Cl)ccc3cc-2c(=O)[nH]1` [Compound 4, 8-Chloro-10-(4-hydroxyphenyl)pyrimido[4,5-b]quinoline-2,4-dione] was tested, and the “decrease of potency against hTDP2” value ([16]; 4 relative to 2 (cyano replaced by chloro)) was 27 fold.
`O=c1nc2n(-c3ccccc3)c3ccccc3cc-2c(=O)[nH]1` [Compound 5, 10-Phenylpyrimido[4,5-b]quinoline-2,4(3H,10H)-dione] was tested, and the “additional loss of potency against hTDP2” value ([16]; 5 relative to 4 (chloro removed)) was 18 fold.
With `COc1cc([C@@H]2c3cc4c(cc3[C@@H](O[C@@H]3O[C@@H]5CO[C@@H](C)O[C@H]5[C@H](O)[C@H]3O)[C@H]3COC(=O)[C@H]23)OCO4)cc(OC)c1O` [ETP, etoposide, reference compound] the “cells killed by ETP by itself” value ([7]; 1 μM ETP alone) was “around 50%”.
